Reference: ChEMBL document CHEMBL3739269, “Suppression of store overload-induced calcium release by hydroxylated metabolites of carvedilol” (Bioorg Med Chem Lett, 2016)
Activity calls are given as the source filed them. No cut-off for these calls is given here.

Columns and labels:
Details in all cases: Homo sapiens
[1] = Inhibition of RyR2 R4496C mutant-mediated store overload-induced calcium release in HEK293 cells assessed as reduction in amplitude of spontaneous calcium oscillations by fura-2 AM dye based fluorescence assay; type: cell-based
Method in brief: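 Single-cell fura-2 ratio traces were recorded in R4496C RyR2-expressing HEK293 cells. Cells were perfused continuously with increasing concentrations (0, 3, 10, 30 µM) without pre-incubation. The amplitude of spontaneous Ca²⁺ oscillations was compared before and after each addition.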

HEK293 [2] = experiment: Inhibition of RyR2 R4496C mutant in HEK293 cells assessed as reduction of caffeine-induced calcium release at 30 uM by fura-2 AM dye based fluorescence assay; type: cell-based
Method in brief: (§1)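 Fura-2 ratio imaging of single HEK293 cells expressing mutant RyR2 (R4496C), perfused with compound up to 30 µM without pre-incubation. Cytosolic Ca²⁺ level was monitored, and caffeine, a RyR2 agonist, was then added to trigger Ca²⁺ release. Amplitude of the caffeine-induced release was read from the traces.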

HEK293 [3] = experiment: Inhibition of RyR2 R4496C mutant in HEK293 cells assessed as inhibition of store overload-induced calcium release at 10 uM by fura-2 AM dye based fluorescence assay; type: cell-based
Method in brief: (§2)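 HEK293 cells expressing RyR2 R4496C, loaded with fura-2 AM, were followed by single-cell Ca²⁺ imaging. Cells were perfused continuously with rising drug levels (0, 3, 10, 30 µM) without pre-incubation. Read-out was the percentage of cells showing spontaneous Ca²⁺ oscillations at each concentration.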

HEK293 [4] = experiment: Induction of cytosolic calcium level in HEK293 cells expressing RyR2 R4496C mutant at 30 uM by fura-2 AM dye based fluorescence assay; type: functional, cell-based; method in brief: as §1
HEK293 [5] = experiment: Inhibition of RyR2 R4496C mutant in HEK293 cells assessed as inhibition of store overload-induced calcium release at 30 uM by fura-2 AM dye based fluorescence assay; type: cell-based; method in brief: as §2

IC50 [1] [µM]	Compound	inhibition (HEK293 [2])	inhibition (HEK293 [3]) [%]	Activity (HEK293 [4])	inhibition (HEK293 [5])
9.4	COc1ccccc1OCCNCC(O)COc1c(O)ccc2[nH]c3ccccc3c12 (stereo not given)	Active	70	Active	Active
10.4	COc1cc(O)ccc1OCCNCC(O)COc1cccc2[nH]c3ccccc3c12 (stereo not given)	inactive	10	inactive	Active
19.4	COc1ccc(O)cc1OCCNCC(O)COc1cccc2[nH]c3ccccc3c12 (stereo not given)	inactive	10	inactive	80%
